Common to all, as to format: cell-based, rabbit
In assay [1] the target is T1, D444A mutant EAAC1 (Oryctolagus cuniculus, UniProt P31597, D444A).
T1 sequence (P31597 1-524 D444A): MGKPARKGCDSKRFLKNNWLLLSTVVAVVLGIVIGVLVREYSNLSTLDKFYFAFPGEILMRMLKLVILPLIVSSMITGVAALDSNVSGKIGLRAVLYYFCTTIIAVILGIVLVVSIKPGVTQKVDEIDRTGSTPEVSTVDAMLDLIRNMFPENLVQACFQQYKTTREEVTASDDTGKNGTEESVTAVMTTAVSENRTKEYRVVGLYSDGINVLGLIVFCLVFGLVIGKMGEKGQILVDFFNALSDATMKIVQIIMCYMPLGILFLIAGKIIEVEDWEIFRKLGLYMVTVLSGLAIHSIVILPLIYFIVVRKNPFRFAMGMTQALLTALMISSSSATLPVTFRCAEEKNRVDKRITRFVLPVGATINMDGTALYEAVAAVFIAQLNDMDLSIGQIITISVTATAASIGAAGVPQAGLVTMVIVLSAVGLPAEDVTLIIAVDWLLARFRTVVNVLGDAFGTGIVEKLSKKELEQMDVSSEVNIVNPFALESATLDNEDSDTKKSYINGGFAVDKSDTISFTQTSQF
Nature of the assay: Blockade of sodium-dependent transient currents. The settings on record: read-out: IC50 for substrates/blockers of charge movements, Xenopus oocytes, mean ± SEM.

The target of assay [2] is T2, D444C after MTSES (Oryctolagus cuniculus, UniProt P31597, D444C).
T2 sequence (P31597 1-524 D444C): T1 sequence (P31597 1-524 D444A) with A444C
The experiment in a line: Blockade of transient currents. As to conditions: for Decay time of transient currents blocked: D444C after MTSES, 10 mM compound; for IC50: read-out: IC50 for substrates/blockers of charge movements, D444C after MTSES (2 mM), Xenopus oocytes, mean ± SEM. The method, boiled down:
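Oocytes were injected with cRNA for His-tagged EAAC1 D444C and held by two-electrode voltage clamp at −25 mV, stepped from −100 to +40 mV in 10-mV steps of 250 ms each, in ND96 pH 7.5. MTSES (2 mM final) was added under clamp with flow stopped, reacted 2 min, then washed out 5 min. Transients were taken as buffer minus buffer+compound (10 mM) and decay times fitted to a first-order exponential; 3–10 oocytes.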

Assay [3] deals with T3, D444N mutant EAAC1 (Oryctolagus cuniculus, UniProt P31597, D444N).
T3 sequence (P31597 1-524 D444N): T1 sequence (P31597 1-524 D444A) with A444N
Nature of the assay: Blockade of transient currents. As to conditions: D444N; for IC50: read-out: IC50 for substrates/blockers of charge movements, Xenopus oocytes, mean ± SEM.

Assay [4] has as its target T4, D444C-EAAC1 (Oryctolagus cuniculus, UniProt P31597, D444C).
T4 sequence (P31597 1-524 D444C): T1 sequence (P31597 1-524 D444A) with A444C
Nature of the assay: Blockade of sodium-dependent transient currents. As to conditions: D444C; for Decay time of transient currents blocked: 10 mM compound, at −100 mV; for IC50: read-out: IC50 for substrates/blockers of charge movements, Xenopus oocytes, mean ± SEM. An outline of the steps: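 Steps from −25 mV to −100…+40 mV. Transients taken as current without minus current with compound. Charge is the sum of integrals at −100 and +40 mV, normalised to 10 mM of the same compound. IC50 from a generalized Hill fit; decay from a first-order exponential; 3–10 oocytes.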

Assay [5] concerns the target T5, D444E-EAAC1 (Oryctolagus cuniculus, UniProt P31597, D444E).
T5 sequence (P31597 1-524 D444E): T1 sequence (P31597 1-524 D444A) with A444E
Nature of the assay: Substrate-induced steady-state transport currents in oocytes expressing D444E. The settings on record: 2 mM L-aspartate, other concentrations not given.

Structures are written as SMILES. Positions count from the first letter of the chain named.

Turning to `N[C@@H](CC(=O)O)C(=O)O` [L-Aspartate, L-aspartate], the IC50 in assay [1] worked out at 720 ± 80 µM; in assay [2] it was 112 ± 19 µM; in assay [3] it was 295 ± 45 µM; in assay [4] it was 12 ± 2 µM. Moreover, the “Decay time of transient currents blocked” value worked out at 10.2 ± 0.4 ms in assay [2] and 19.3 ± 1 ms in assay [4]. In assay [5], the “Induction of steady-state transport currents” value is “not observed”.

As for `O=C(O)CCC(=O)O` [Succinate, succinate], the IC50 in assay [1] was 870 ± 110 µM; in assay [2], 716 ± 25 µM; in assay [3] it was greater than 10000 µM; in assay [4], 840 ± 70 µM. For the same compound, the entries for the “Decay time of transient currents blocked” value in assay [2] and in assay [4] were 8.7 ± 1.5 ms and 15.7 ± 1.1 ms, respectively. Further, the “Inhibition of the transient currents” value in assay [3] (10 mM succinate) is given as “no inhibition was observed”.
